Data set [1] addresses Cyclin-dependent kinase 2 (Homo sapiens, UniProt P24941). The data set is described as follows: Inhibition of CDK2/cyclin A by IMAP florescence polarization assay.
Data set [2] concerns the target Cyclin-dependent kinase 9 (Homo sapiens, UniProt P50750). As to the kind of experiment: Inhibition of CDK9 in human HCT116 cells assessed as phosphor-ser2 level of RNA polymerase 2 after 16 hrs by high content cellular assay. It is filed as cell-based, HCT-116.
Data set [3] can be described thus: Half life in CD1 mouse at 10 mg/kg, po. The format is ADME, organism-based. Conditions: in vivo. More on the design: dose 10 mg/kg, route oral. Put shortly: (§1)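 Female CD-1 mice, 6–8 weeks old, 3 mice per timepoint. Single oral gavage dose of 10, 30 or 45 mg/kg at 10 mL/kg in 2.1 mM tartaric acid, pH 4.0. Terminal cardiac-puncture blood taken at 0.25–8 h into K2-EDTA and spun to plasma. Plasma read by LC–MS/MS (LLOD 1 ng/mL). Concentrations were averaged per timepoint before PK estimation.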

Data set [4] in a line: AUC in CD1 mouse at 5 mg/kg, iv. The format is ADME, organism-based. Also noted: dose 5 mg/kg, route intravenous. Particulars: plasma. In short, it runs like this:
(§2)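 Single IV tail-vein dose of 5 mg/kg at 5 mL/kg in 2.1 mM tartaric acid, pH 4.0, to female CD-1 mice aged 6–8 weeks, 3 per timepoint. Blood taken by cardiac puncture after euthanasia at 0.083–8 h into K2-EDTA, and plasma analysed by LC–MS/MS (LLOD 1 ng/mL). PK parameters were estimated from mean concentrations per timepoint.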

Data set [5] can be described thus: Bioavailability in CD1 mouse at 10 mg/kg, po. The format is ADME, organism-based. Conditions: in vivo. Put shortly:
as §1

A short description of data set [6]: Volume of distribution at steady state in CD1 mouse at 5 mg/kg, iv. The format is ADME, organism-based. Also noted: dose 5 mg/kg, route intravenous. Conditions: in vivo, read-out: Vdss. In short, it runs like this: as §2
A short description of data set [7]: AUC in CD1 mouse at 10 mg/kg, po. Also noted: dose 10 mg/kg, route oral. Particulars: plasma. The format is ADME, organism-based. Put shortly:
as §1

The nature of data set [8]: Cmax in CD1 mouse at 10 mg/kg, po. The format is ADME, organism-based. More on the design: dose 10 mg/kg, route oral. Particulars: in vivo. Put shortly:
as §1

The nature of data set [9]: Cmax in CD1 mouse at 5 mg/kg, iv. Particulars: in vivo. More on the design: dose 5 mg/kg, route intravenous. The format is ADME, organism-based. Put shortly: as §2
Data set [10] is described as follows: Half life in CD1 mouse at 5 mg/kg, iv. It is filed as ADME, organism-based. More on the design: dose 5 mg/kg, route intravenous. Conditions: in vivo. Put shortly: as §2
Data set [11] is described as follows: Clearance in CD1 mouse at 5 mg/kg, iv. Particulars: in vivo. Also noted: dose 5 mg/kg, route intravenous. It is filed as ADME, organism-based. Put shortly: as §2
The nature of data set [12]: AUC in CD1 mouse at 45 mg/kg, po. It is filed as ADME, organism-based. Conditions: plasma. More on the design: dose 45 mg/kg, route oral. In short, it runs like this: as §1
The nature of data set [13]: Cmax in CD1 mouse at 45 mg/kg, po. Particulars: in vivo. Also noted: dose 45 mg/kg, route oral. The format is ADME, organism-based. Put shortly:
as §1

Data set [14] is described as follows: Metabolic stability in human liver microsomes at 1 uM after 30 mins. It is filed as ADME, Microsome. Particulars: read-out: Stability. In short, it runs like this: (§3)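 Liver microsomes at 0.5 mg/mL protein in 100 mM sodium phosphate, pH 7.4, with 3.3 mM MgCl2, pre-equilibrated 10 min at 37 °C. Reaction started with 1 mM NADPH. Aliquots taken at 0, 30 and 60 min and quenched in acetonitrile with internal standard, then centrifuged and analysed by LC–MS/MS. Lidocaine and dextromethorphan served as positive controls.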
(In general: Liver microsomes are a subcellular fraction often used to study metabolism.)

Data set [15] can be described thus: Bioavailability in CD1 mouse at 45 mg/kg, po. The format is ADME, organism-based. Particulars: in vivo. Put shortly:
as §1

A short description of data set [16]: Half life in CD1 mouse at 30 mg/kg, po. Also noted: dose 30 mg/kg, route oral. It is filed as ADME, organism-based. Conditions: in vivo. In short, it runs like this: as §1
A short description of data set [17]: Metabolic stability in human liver microsomes at 1 uM after 60 mins. Particulars: read-out: Stability. The format is ADME, Microsome. Put shortly:
as §3

Data set [18] can be described thus: Cmax in CD1 mouse at 30 mg/kg, po. Also noted: dose 30 mg/kg, route oral. The format is ADME, organism-based. Conditions: in vivo. In short, it runs like this:
as §1

The nature of data set [19]: Bioavailability in CD1 mouse at 30 mg/kg, po. Conditions: in vivo. It is filed as ADME, organism-based. Put shortly:
as §1

Data set [20] can be described thus: Metabolic stability in mouse liver microsomes at 1 uM after 30 mins. Particulars: read-out: Stability. It is filed as ADME, Microsome. In short, it runs like this:
as §3

Data set [21] concerns the target Cyclin-dependent kinase 1/cyclin B1 (Homo sapiens, UniProt P06493). As to the kind of experiment: Inhibition of CDK1/cyclin B by IMAP florescence polarization assay. The format is protein-complex assay. In short, it runs like this:
(§4)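 IMAP fluorescence polarization kinase assay measuring phosphorylation of a fluorescein-labeled substrate. Run in IMAP tween reaction buffer with 1 mM DTT and sodium vanadate.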

The nature of data set [22]: Inhibition of CDK6/cyclin D by IMAP florescence polarization assay. Put shortly: as §4
The target of a further data set is CDK9/cyclin T1 (Homo sapiens, UniProt P50750). As to the kind of experiment: Inhibition of CDK9/cyclinT by IMAP florescence polarization assay. In short, it runs like this: as §4
Data set [23] in a line: Efflux ratio of permeability from basolateral to apical side to apical to basolateral side in MDCK2 cells at 2 uM after 3 hrs. It is filed as ADME, cell-based, Canis lupus familiaris, MDCK-II. Particulars: dog, MDCK. In short, it runs like this:
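MDCK II cells grown in DMEM with 10% FBS and antibiotics, seeded 50,000 cells/well on transwells and cultured 5 days; monolayers PBS-washed. Compound at 2 μM in DMEM added to apical or basolateral side; both compartments sampled after 3 h at 37 °C in humidified CO₂. Quantified by LC–MS/MS with verapamil internal standard; Papp calculated per direction.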

Data set [24] is described as follows: Half life in CD1 mouse at 45 mg/kg, po. The format is ADME, organism-based. More on the design: dose 45 mg/kg, route oral. Particulars: in vivo. In short, it runs like this:
as §1

Data set [25] is described as follows: AUC in CD1 mouse at 30 mg/kg, po. It is filed as ADME, organism-based. More on the design: dose 30 mg/kg, route oral. Conditions: plasma. Put shortly:
as §1

Data set [26] in a line: Metabolic stability in mouse liver microsomes at 1 uM after 60 mins. The format is ADME, Microsome. Particulars: read-out: Stability. In short, it runs like this:
as §3

Data set [27] deals with Cyclin-dependent kinase 7/ cyclin H (Homo sapiens, UniProt P50613). The data set is described as follows: Inhibition of CDK7/cyclinH by Upstate enzymatic assay.

The record followed here is ChEMBL document CHEMBL1143434, “A diaminocyclohexyl analog of SNS-032 with improved permeability and bioavailability properties” (Bioorg Med Chem Lett, 2008).

What is called IC50 is the concentration that inhibits the measured activity by half. What is called half-life is how long it takes for the measured level to halve. Higher therefore signals slow decline. As usually defined, the AUC is concentration integrated over time. High values mean more exposure, low ones less exposure. What is called bioavailability is dose-corrected exposure relative to a reference, in per cent. Read a high bioavailability as good availability. The term Cmax denotes the highest concentration seen after dosing. By clearance is commonly meant the rate of elimination divided by the concentration. Low readings indicate a low capacity for elimination, high ones a high capacity for elimination. One may read the efflux ratio as a quotient of directional permeabilities that is used to spot active efflux.

Cyclin-dependent kinase 9, sequence (P50750 whole entry): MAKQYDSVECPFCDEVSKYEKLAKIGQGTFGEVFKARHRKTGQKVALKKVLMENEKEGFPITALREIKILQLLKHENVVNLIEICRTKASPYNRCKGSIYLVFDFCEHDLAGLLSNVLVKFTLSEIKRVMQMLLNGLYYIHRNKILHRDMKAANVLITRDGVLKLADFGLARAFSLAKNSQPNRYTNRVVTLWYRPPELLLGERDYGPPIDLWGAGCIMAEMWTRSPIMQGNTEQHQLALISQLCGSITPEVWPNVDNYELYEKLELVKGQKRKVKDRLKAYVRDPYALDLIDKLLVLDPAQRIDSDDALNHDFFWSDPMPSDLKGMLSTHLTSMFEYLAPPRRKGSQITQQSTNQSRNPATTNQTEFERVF
Cyclin-dependent kinase 7/ cyclin H, sequence (P51946 whole entry): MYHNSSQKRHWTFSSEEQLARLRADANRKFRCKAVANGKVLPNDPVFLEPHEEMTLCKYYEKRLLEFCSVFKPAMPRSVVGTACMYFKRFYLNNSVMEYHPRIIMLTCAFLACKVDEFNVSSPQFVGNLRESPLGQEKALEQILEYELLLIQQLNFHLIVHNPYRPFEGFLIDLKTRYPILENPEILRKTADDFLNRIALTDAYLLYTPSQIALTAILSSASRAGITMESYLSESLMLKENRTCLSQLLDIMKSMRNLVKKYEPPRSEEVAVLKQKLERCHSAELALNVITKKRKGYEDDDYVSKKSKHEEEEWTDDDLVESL
Cyclin-dependent kinase 7/ cyclin H, sequence (P50613 whole entry): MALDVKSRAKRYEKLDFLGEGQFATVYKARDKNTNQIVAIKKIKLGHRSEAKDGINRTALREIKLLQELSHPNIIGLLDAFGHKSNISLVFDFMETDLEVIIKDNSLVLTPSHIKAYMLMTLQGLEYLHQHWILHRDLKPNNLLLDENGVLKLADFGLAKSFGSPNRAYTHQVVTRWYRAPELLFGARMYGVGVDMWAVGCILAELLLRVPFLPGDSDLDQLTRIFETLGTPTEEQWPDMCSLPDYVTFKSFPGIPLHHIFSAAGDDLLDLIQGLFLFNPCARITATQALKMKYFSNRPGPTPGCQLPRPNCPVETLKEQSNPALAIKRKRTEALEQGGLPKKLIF
Cyclin-dependent kinase 1/cyclin B1, sequence (P06493 whole entry): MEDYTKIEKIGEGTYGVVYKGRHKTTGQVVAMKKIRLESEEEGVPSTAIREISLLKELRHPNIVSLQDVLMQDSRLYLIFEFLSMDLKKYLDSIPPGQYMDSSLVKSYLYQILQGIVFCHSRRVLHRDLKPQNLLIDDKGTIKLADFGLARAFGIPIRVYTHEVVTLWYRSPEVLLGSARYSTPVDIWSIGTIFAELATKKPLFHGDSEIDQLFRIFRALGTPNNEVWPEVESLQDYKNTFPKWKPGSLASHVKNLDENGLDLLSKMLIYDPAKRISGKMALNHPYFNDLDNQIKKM
Cyclin-dependent kinase 1/cyclin B1, sequence (P14635 whole entry, further chain): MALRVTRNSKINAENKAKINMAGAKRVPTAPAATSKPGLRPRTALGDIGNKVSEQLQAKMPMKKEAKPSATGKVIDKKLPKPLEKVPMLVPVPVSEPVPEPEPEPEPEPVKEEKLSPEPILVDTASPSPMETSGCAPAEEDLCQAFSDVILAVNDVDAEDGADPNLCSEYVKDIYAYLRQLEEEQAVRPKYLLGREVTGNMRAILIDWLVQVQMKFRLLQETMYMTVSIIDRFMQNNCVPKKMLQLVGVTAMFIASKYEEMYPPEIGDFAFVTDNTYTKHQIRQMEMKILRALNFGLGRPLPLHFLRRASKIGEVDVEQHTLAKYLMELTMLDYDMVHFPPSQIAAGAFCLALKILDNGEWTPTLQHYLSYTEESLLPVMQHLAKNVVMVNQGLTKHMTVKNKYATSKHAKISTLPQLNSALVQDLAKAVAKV
CDK9/cyclin T1, sequence (O60563 whole entry): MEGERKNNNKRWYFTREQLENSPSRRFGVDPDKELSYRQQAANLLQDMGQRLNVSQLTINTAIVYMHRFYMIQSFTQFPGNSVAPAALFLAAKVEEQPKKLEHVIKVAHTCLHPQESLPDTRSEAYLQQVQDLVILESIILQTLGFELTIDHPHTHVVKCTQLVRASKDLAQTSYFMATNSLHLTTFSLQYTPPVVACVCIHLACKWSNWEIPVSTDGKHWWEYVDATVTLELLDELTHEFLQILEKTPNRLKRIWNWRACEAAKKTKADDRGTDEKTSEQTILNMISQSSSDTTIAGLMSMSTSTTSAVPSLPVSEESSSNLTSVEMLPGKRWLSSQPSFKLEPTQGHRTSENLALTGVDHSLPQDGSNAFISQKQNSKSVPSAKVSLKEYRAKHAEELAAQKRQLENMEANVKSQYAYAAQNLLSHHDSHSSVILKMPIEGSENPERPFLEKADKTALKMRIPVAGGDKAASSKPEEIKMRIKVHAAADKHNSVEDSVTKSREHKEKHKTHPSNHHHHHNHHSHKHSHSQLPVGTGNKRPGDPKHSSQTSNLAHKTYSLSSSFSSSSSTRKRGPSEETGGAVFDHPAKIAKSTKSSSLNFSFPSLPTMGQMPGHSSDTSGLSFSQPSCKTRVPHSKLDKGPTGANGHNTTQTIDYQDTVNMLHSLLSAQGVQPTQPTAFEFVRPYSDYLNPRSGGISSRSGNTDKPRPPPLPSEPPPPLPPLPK
CDK9/cyclin T1, sequence (P50750 whole entry): as the sequence (P50750 whole entry) above

Take `CC(C)(C)c1cnc(CSc2cnc(NCC3CCCCC3)s2)o1`: the IC50 was 168 nM in data set [1] and > 10000 nM in data set [2].
As to `CC(C)(C)c1cnc(CSc2cnc(N[C@H]3CC[C@H](O)CC3)s2)o1`, the IC50 worked out at 7 nM in [1] and 3500 nM in [2].
On to `CC(C)(C)c1cnc(CSc2cnc(NC(=O)C3CCNCC3)s2)o1` [BMS-387032], for which the results for the half-life in data set [3] and in data set [10] were 0.5 h and 0.6 h, respectively. Also, the results for the AUC in data set [4] and in data set [7] were 1510 ng·h/mL and 434 ng·h/mL, respectively. In addition, the bioavailability in data set [5] was 14%. The Vd in data set [6] stood at 3 L/kg. Besides, the Cmax in data set [8] is 275 ng/mL; in [9] it was 2230 ng/mL. In [11], this molecule had a clearance of 55 mL/min/kg.
In the case of `CC(C)(C)c1cnc(CSc2cnc(NC3CCCCC3)s2)o1`, the 50% inhibitory concentration (IC50) in data set [1] was 9 nM; in data set [2], > 10000 nM.
For `CC(C)(C)c1cnc(CSc2cnc(N[C@H]3CC[C@@H](N)CC3)s2)o1` the same measures were 503 nM and > 10000 nM.
The corresponding values for `CC(C)(C)c1cnc(CSc2cnc(N)s2)o1` are 690 nM and > 10000 nM.
For `CC(C)(C)c1cnc(CSc2cnc(NC3CCNCC3)s2)o1` the same measures were 538 nM and > 10000 nM.
Take `CC(C)(C)c1cnc(CSc2cnc(N[C@H]3CC[C@H](N)CC3)s2)o1`: the half-life in [3] was 1.5 h; in data set [16], 1.2 h; in data set [24], 1.2 h; in [10], 1.9 h. Moreover, the area under the curve (AUC) is 10700 ng·h/mL in [12], 1160 ng·h/mL in [4], 1430 ng·h/mL in [7] and 6390 ng·h/mL in data set [25]. In addition, the peak concentration (Cmax) in data set [13] came to 4600 ng/mL; in [18], 2390 ng/mL; in data set [8], 411 ng/mL; in data set [9], 1660 ng/mL. Besides, the figures for the remaining at 0.5 h, 1 µM in [14] and in data set [20] were 64% and 76%, respectively. Further, the bioavailability came out at 100% in data set [15], 92% in [19] and 62% in data set [5]. The remaining at 1 h, 1 µM in [17] worked out at 53%; in [26] it was 77%. The Vd in data set [6] was 6 L/kg. The IC50 in data set [21] was 763 nM; in data set [22], > 2000 nM; on CDK9/cyclin T1, 97 nM; in data set [1], 20 nM; in data set [27], 105 nM; in [2] it was 355 nM. Moreover, the efflux ratio at 3 h, 2 µM in data set [23] was determined as 9.4. The clearance in [11] stood at 72 mL/min/kg.
Take `CC(C)(C)c1cnc(CSc2cnc(NC3CCCC(N)C3)s2)o1` (stereo not given): the IC50 in data set [1] was 158 nM; in data set [2] it was > 10000 nM.
For `CC(C)(C)c1cnc(CSc2cnc(NCC3CCNCC3)s2)o1` the same measures were 229 nM and > 10000 nM.
For `CC(C)(C)c1cnc(CSc2cnc(NC3CCCC(O)C3)s2)o1` (stereo not given) the same measures were 28 nM and > 10000 nM.
